What all share (type): cell-based
Test [1] is filed under the species Homo sapiens. Description: Inhibition of LPA-induced TRPV2/LPAR1 mediated cell migration in human PC3M cells at 0.1 uM after 24 hrs by transwell migration assay.
The test system of test [2] is T1, Transient receptor potential cation channel subfamily V member 2 (Mus musculus), Q9WTR1 [F467S].
T1 sequence (whole entry): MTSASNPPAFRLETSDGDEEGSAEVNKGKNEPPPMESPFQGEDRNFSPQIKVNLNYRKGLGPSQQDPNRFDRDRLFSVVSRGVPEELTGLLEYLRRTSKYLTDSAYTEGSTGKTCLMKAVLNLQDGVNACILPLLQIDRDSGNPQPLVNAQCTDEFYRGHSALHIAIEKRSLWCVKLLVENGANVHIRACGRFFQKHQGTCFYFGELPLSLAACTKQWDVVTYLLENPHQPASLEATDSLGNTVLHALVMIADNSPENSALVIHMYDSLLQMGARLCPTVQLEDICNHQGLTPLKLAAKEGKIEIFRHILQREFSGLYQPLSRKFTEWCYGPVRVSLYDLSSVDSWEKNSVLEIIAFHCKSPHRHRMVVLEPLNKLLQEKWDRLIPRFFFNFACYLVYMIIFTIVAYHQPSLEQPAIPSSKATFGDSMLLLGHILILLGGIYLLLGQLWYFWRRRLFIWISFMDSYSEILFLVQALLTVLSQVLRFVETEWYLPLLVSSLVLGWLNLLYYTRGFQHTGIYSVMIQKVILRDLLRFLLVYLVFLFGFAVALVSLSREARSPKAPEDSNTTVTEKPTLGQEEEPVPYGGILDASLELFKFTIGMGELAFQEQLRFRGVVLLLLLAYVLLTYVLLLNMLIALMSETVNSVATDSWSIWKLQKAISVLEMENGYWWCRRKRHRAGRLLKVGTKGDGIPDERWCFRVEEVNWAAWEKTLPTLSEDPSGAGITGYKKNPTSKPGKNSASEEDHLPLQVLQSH
Description: Antagonist activity at mouse TRPV2 F467S mutant expressed in HEK293T cells assessed as inhibition of 2-APB evoked currents at -60 mV holding potential by whole-cell patch clamp assay. In outline:
(§1)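 Whole-cell voltage clamp of transiently transfected HEK293T cells co-expressing GFP, recorded 36-96 h post-transfection. Hold -60 mV; pipettes 3-7 MΩ. Bath 165 mM NaCl, 10 mM HEPES pH 7.3; pipette 140 mM KCl, 10 mM HEPES pH 7.3. Room temperature (~25 °C). IC50 from Hill fits of I/I0, the current ratio after vs before inhibitor; mean ± SEM.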

Test [3] addresses Transient receptor potential cation channel subfamily V member 1 (Mus musculus) (UniProt Q704Y3). Description: Antagonist activity at mouse TRPV1 expressed in HEK293T cells assessed as inhibition of 2-APB evoked currents at 3 to 10 uM -60 mV holding potential by whole-cell patch clamp assay. In outline:
as §1

Test [4] deals with T2, Transient receptor potential cation channel subfamily V member 3 (Mus musculus) (UniProt Q8K424).
T2 sequence (whole entry): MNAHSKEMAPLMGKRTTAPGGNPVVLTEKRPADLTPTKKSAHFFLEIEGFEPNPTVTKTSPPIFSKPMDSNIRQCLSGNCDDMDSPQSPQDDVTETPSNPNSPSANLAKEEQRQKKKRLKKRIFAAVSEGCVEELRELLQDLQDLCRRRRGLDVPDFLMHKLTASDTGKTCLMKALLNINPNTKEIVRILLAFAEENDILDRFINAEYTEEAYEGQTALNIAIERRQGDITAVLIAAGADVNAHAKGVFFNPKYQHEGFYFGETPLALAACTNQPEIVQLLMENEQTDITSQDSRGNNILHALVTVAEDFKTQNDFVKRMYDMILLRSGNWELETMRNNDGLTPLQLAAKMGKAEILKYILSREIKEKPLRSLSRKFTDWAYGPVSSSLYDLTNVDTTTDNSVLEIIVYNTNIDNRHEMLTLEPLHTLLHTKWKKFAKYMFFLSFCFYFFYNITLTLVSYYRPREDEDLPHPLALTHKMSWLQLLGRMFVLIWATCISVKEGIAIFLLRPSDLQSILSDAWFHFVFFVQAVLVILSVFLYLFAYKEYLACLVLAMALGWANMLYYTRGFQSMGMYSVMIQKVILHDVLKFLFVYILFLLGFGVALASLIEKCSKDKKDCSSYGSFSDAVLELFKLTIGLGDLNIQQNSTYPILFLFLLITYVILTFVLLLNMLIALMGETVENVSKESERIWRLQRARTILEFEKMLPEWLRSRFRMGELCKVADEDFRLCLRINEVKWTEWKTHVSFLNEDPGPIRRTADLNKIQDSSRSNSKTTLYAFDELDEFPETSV
Description: Antagonist activity at mouse TRPV3 expressed in HEK293T cells assessed as inhibition of 2-APB evoked currents at 3 to 10 uM -60 mV holding potential by whole-cell patch clamp assay. A digest of the protocol: as §1

The test system of test [5] is Transient receptor potential cation channel subfamily V member 1 (Mus musculus), Q704Y3 [S513F,T551L]. Description: Antagonist activity at mouse TRPV1 S513F/T551L double mutant expressed in HEK293T cells assessed as inhibition of 2-APB evoked currents at 0.3 to 10 uM at -60 mV holding potential by whole-cell patch clamp assay. A digest of the protocol:
as §1

The species entered for test [6] is Homo sapiens. As to the kind of experiment: Inhibition of LPA-induced TRPV2/LPAR1 mediated cell migration in human PC3M cells at 20 uM after 24 hrs by transwell migration assay.

Our source for the inhibition values is ChEMBL document CHEMBL4422635, “Structure-Based Discovery of a Subtype-Selective Inhibitor Targeting a Transient Receptor Potential Vanilloid Channel” (J Med Chem, 2019).

SMILES strings stand for the structures. Active and inactive are the calls of the source. The rule behind the calls is not given here.

Transient receptor potential cation channel subfamily V member 1 (Mus musculus), Q704Y3 [S513F,T551L], sequence (Q704Y3 whole entry S513F/T551L): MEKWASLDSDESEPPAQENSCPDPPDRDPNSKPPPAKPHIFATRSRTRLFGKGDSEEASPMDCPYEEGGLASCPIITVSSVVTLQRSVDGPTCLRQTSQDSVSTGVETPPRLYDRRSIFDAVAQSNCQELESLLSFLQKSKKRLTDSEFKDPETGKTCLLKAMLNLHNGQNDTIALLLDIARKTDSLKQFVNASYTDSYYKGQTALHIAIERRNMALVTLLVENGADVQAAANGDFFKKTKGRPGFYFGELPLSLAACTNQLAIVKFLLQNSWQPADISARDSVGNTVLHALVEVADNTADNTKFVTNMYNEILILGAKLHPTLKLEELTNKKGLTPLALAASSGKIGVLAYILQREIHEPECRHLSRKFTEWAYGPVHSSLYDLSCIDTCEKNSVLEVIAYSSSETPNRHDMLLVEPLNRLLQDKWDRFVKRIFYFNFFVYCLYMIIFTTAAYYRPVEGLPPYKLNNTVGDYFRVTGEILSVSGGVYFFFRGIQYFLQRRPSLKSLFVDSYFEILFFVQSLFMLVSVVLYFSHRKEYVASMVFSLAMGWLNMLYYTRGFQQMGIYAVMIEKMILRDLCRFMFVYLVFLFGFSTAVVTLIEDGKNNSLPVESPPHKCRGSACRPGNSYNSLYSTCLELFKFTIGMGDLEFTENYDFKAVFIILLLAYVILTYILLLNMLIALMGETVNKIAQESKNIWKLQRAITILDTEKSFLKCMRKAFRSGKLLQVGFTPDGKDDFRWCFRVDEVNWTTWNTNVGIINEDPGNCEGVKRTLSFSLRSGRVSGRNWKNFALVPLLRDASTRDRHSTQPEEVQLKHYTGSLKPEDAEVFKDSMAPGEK
Transient receptor potential cation channel subfamily V member 1 (Mus musculus), sequence (Q704Y3 whole entry): as the sequence (Q704Y3 whole entry S513F/T551L) above, with F513S, L551T counted along it

Take `CCCN(C)c1cc(C(F)(F)F)nc(SCCC(=O)NCc2ccco2)n1`: the inhibition entry in test [1], in test [5] and in test [6] was “Active” each time. Moreover, the inhibition result in test [2], in test [3] and in test [4] was “inactive” each time.
